Activity calls are given as the source filed them. The rule behind the calls is not given here.
Experiments:
[1] = biological target: Hepatocyte growth factor receptor (Homo sapiens) (UniProt P08581); test: Inhibition of MET phosphorylation at Y1234/1235 in erlotinib-resistant human HCC827B cells at 4 uM after 1 to 1.5 hrs by immunoblot analysis
Outline: (§1)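 Whole HCC827B cells, or mitochondria first purified from them, were treated separately with 4 μM compound for 1 and 1.5 h, then immunoblotted for p-MET Y1234/1235. Each lane held 10 μg protein; loading controls were SDHA for mitochondria and actin for whole cells.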

[2] = system: HCC827; test: Cytotoxicity against erlotinib-sensitive human HCC827A cells assessed as reduction in cell viability after 72 hrs by MTT assay; type: functional, cell-based; settings: HCC827, 72 h
Outline: (§2)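 Colorimetric tetrazolium assay after 72 h exposure; IC50 derived from viability. Comparisons between compounds by unpaired Student's t test.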

[3] = system: HCC827; test: Induction of apoptosis in erlotinib-resistant human HCC827B cells assessed as increase in cleaved PARP level at 4 uM measured up to 60 hrs by immunoblot analysis; type: functional, cell-based
Outline: (§3)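 HCC827B cells treated with 4 μM compound; whole-cell lysates collected at 12, 24, 36, 48 and 60 h and immunoblotted for cleaved PARP and cleaved caspases 3 and 7. Control was untreated cells at 0 h; GAPDH was the loading control.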

[4] = Effect on total MET expression level in mitochondria isolated from erlotinib-resistant human HCC827B cells at 4 uM after 1 to 1.5 hrs by immunoblot analysis; type: ADME
[5] = biological target: Hepatocyte growth factor receptor (Homo sapiens) (UniProt P08581); test: Inhibition of MET phosphorylation at Y1234/1235 in mitochondria isolated from erlotinib-resistant human HCC827B cells at 4 uM after 1 to 1.5 hrs by immunoblot analysis; outline: as §1
[6] = Drug uptake in mitochondria of erlotinib-resistant human HCC827B cells assessed as R1 gated population at 4 uM after 1 hr by FACS analysis (reference value: >98%); type: ADME
[7] = system: HCC827; test: Induction of apoptosis in erlotinib-resistant human HCC827B cells assessed as increase in cleaved caspase 7 level at 4 uM measured up to 60 hrs by immunoblot analysis; type: functional, cell-based; outline: as §3
[8] = biological target: Hepatocyte growth factor receptor (Homo sapiens) (UniProt P08581); test: Inhibition of MET phosphorylation at Y1234/1235 in mitochondria isolated from compound treated erlotinib-resistant human HCC827B cells at 4 uM after 24 hrs by immunoblot analysis
Outline: (§4)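 HCC827B cells exposed to 4 μM compound for 24 h; whole-cell lysates and mitochondria then isolated from treated cells and immunoblotted for p-MET Y1234/1235. Each lane held 10 μg protein; loading controls were actin (whole cells) and SDHA (mitochondria).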

[9] = Drug uptake in mitochondria of erlotinib-resistant human HCC827B cells assessed as R1 gated population at 4 uM after 1 hr by MTR staining based FACS analysis (reference value: >98%); type: ADME
[10] = system: HCC827; test: Induction of apoptosis in erlotinib-resistant human HCC827B cells assessed as increase in cleaved caspase 3 level at 4 uM measured up to 60 hrs by immunoblot analysis; type: functional, cell-based; outline: as §3
[11] = Drug uptake in mitochondria of human HeLa cells at 4 uM after 3 hrs by MTR dye/Hoechst 33342 staining based confocal microscopy; type: ADME
Outline: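 HeLa cells were exposed to 4 μM compound for 3 h, then stained with MitoTracker Red and Hoechst 33342 and imaged by confocal microscopy. Intrinsic compound green fluorescence (Ex 460, Em 520 nm) was compared for overlap with MTR.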

[12] = system: TAMH; test: Cytotoxicity against TAMH assessed as reduction in cell viability after 24 hrs by cell titer glo based luminescence assay; settings: Mus musculus
Outline: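 TAMH (TGFα-transformed murine hepatocytes; stable, nontumorigenic, metabolically competent line) exposed to compound for 24 h; IC50 from viability.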

[13] = biological target: Hepatocyte growth factor receptor (Homo sapiens) (UniProt P08581); test: Inhibition of MET phosphorylation at Y1234/1235 in erlotinib-resistant human HCC827B cells at 4 uM after 24 hrs by immunoblot analysis; outline: as §4
[14] = system: HCC827; test: Effect on total MET expression level in erlotinib-resistant human HCC827B cells at 4 uM after 1 to 1.5 hrs by immunoblot analysis; type: ADME, cell-based; settings: hcc827, 4 µM
[15] = system: HCC827; test: Cytotoxicity against erlotinib-resistant human HCC827B cells expressing MET assessed as reduction in cell viability after 72 hrs by MTT assay; type: functional, cell-based; settings: HCC827, 72 h; outline: as §2
[16] = system: HCC827; test: Cytotoxicity against erlotinib-sensitive human HCC827A cells assessed as cell viability at 1 uM after 72 hrs by MTT assay; type: functional; settings: HCC827, 72 h, read-out: Activity
Outline: (§5)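 Colorimetric tetrazolium viability assay with erlotinib at 1 μM; % viability reported, n = 3.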

[17] = system: HCC827; test: Cytotoxicity against erlotinib-resistant human HCC827B cells assessed as cell viability at 1 uM after 72 hrs by MTT assay; type: functional; settings: HCC827, 72 h, read-out: Activity; outline: as §5

Hepatocyte growth factor receptor (Homo sapiens), sequence (P08581 whole entry): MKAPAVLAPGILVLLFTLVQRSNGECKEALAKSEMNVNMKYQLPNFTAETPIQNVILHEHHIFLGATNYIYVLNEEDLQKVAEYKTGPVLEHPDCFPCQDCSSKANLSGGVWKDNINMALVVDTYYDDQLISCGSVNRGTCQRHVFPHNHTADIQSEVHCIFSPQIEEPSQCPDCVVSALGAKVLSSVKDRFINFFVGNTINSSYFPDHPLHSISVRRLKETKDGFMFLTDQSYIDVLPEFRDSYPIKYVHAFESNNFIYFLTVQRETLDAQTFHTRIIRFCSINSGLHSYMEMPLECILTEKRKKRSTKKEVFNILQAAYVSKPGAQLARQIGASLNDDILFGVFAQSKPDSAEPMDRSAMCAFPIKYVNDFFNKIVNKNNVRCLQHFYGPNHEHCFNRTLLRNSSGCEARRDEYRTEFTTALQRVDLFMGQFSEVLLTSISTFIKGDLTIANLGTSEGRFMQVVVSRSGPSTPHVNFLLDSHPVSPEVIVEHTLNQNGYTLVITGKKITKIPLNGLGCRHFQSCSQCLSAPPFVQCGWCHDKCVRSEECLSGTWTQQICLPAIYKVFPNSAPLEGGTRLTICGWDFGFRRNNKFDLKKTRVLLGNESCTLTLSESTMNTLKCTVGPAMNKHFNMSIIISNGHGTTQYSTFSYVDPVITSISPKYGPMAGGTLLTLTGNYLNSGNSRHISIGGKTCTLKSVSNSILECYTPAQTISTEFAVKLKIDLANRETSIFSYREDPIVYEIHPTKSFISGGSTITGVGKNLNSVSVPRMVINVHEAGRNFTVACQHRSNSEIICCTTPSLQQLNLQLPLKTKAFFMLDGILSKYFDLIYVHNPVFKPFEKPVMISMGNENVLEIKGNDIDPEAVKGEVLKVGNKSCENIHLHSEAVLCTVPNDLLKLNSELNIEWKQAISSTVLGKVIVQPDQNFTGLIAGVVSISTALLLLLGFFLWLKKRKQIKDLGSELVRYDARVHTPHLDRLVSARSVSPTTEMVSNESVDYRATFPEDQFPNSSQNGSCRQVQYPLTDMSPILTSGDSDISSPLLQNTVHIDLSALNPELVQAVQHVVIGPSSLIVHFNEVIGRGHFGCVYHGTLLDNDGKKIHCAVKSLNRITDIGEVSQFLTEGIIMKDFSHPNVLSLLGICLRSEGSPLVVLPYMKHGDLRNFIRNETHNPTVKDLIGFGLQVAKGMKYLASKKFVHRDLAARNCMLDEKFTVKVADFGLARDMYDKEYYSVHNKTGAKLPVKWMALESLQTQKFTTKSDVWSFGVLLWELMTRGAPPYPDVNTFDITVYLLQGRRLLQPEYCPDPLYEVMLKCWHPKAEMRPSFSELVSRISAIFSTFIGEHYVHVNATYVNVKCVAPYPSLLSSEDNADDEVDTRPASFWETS

Row | SMILES | inhibition [1] | IC50 [2] [µM] | Activity [3] | Activity [4] | inhibition [5] | Drug uptake [6] [%] | Activity [7] | inhibition [8] | Drug uptake [9] [%] | Activity [10] | Drug uptake [11] | IC50 [12] [µM] | inhibition [13] | Activity [14] | IC50 [15] [µM] | viability at 1 µM [16] [%] | viability at 1 µM [17] [%]
1 | Cc1[nH]c(/C=C2\C(=O)Nc3ccc(S(=O)(=O)Cc4c(Cl)cccc4Cl)cc32)c(C)c1C(=O)NCC[P+](c1ccccc1)(c1ccccc1)c1ccccc1.[Br-] | Active | 16.7 | Active | Non-Toxic | inactive | 98 | Active | Active | 95 | Active | Active | 15.1 | Active | Non-Toxic | 5.3 |  | 
2 | C#Cc1cccc(Nc2ncnc3cc(OCCOC)c(OCCOC)cc23)c1 [ERLOTINIB] |  |  |  |  |  |  |  |  |  |  |  |  |  |  |  | 22.4 | 72.4
3 | Cc1[nH]c(/C=C2\C(=O)Nc3ccc(S(=O)(=O)Cc4c(Cl)cccc4Cl)cc32)c(C)c1C(=O)N1CCC[C@@H]1CN1CCCC1 [PHA-665752] | Active | 15.7 | Active | Non-Toxic | inactive |  | Active | Active | 35 | Active | Not Active | 8.9 |  | Non-Toxic | 8.9 |  | 
